Rows were chosen to be rich in hits. Some 1.8% of all compounds tested hit in one or more screens of this group.
PERK inh – inhibitors of human PERK kinase; Q9NZJ5; CHO PERK-DD fusion, SEAP luminescence translation reporter; inhibition, % at 5.6 µM; hit rate 0.17% among 220,000;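 active = inhibition above the mean inhibition of all tested compounds plus 3 SD, set separately per screening campaign, cut at about 2.9% in these data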;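 note: PERK kinase domain activated by AP20187 dimerizer at 100 nM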
Target sequence (Q9NZJ5 whole entry, looked up, the tested form may be a part): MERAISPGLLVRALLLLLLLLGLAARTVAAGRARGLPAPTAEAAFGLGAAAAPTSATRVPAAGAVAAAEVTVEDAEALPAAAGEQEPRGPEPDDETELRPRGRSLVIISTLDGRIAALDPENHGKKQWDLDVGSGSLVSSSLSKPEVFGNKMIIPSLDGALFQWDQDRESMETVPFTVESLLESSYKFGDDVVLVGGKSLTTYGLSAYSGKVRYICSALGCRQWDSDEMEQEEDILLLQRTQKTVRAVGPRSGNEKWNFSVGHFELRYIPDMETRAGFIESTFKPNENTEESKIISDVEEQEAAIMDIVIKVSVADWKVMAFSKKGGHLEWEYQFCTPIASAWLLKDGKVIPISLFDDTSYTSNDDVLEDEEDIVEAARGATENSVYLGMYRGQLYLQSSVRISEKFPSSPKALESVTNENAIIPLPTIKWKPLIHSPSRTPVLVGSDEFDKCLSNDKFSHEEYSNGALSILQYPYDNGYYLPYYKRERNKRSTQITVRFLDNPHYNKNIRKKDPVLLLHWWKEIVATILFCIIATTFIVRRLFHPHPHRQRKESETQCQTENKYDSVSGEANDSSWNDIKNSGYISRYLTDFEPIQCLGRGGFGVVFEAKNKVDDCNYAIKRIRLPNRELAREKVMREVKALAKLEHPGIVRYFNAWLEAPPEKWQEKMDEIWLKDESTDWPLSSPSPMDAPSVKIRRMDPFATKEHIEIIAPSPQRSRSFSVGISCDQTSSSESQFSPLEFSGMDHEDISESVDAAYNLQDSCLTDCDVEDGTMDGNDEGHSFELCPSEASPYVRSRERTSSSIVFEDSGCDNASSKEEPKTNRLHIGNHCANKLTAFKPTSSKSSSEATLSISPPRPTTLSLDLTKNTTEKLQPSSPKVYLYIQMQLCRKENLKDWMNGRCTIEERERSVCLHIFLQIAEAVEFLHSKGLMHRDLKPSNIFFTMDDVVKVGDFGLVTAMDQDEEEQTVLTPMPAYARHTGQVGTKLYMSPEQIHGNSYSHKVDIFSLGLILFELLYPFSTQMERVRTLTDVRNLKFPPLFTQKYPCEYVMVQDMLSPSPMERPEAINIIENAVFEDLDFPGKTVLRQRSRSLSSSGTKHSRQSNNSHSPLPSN
STAT3 activator – increases IL-6 driven STAT3 reporter signal; U3A cells, IL-6 STAT3-luciferase reporter, luminescence; 100% = signal with IL-6 EC80 alone; activation (% of control), % at 5.6 µM; hit rate 0.91% among 190,000; AID 871;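 active = activation above the screen-wide mean of compound activation plus 3 SD, cut at about 130% in these data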
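Material: human U3A cells carrying STAT3-luciferase construct. Measured by: reporter luminescence signal. Timing: compound 1 h, then IL-6 6 h at 37 °C.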
STAT3 blocker – inhibitors of IL-6 induced STAT3 signaling | U3A cells, IL-6 STAT3-luciferase reporter, luminescence; host cell line lacks STAT1 | inhibition, % at 5.5 µM | hit rate 0.89% among 190,000 | AID 862;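 active = inhibition above the mean inhibition across all screened compounds plus 3 SD, cut at about 44% in these data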
STAT1 blocker – reduces IFN-gamma driven STAT1 reporter signal; NIH 3T3 STAT1-luciferase reporter, luminescence; inhibition, % at 5.5 µM; hit rate 0.35% among 200,000; AID 920;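 active = inhibition above a set limit, the mean inhibition across all tested compounds plus 3 SD, cut at about 34% in these data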
Each line names hits and unclear results; the compound was inactive in the other large screens.

CC(=O)NC1CCCN(O)C(=O)/C=C(\C)CCOC(=O)C(NC(C)=O)CCCN(O)C(=O)/C=C(\C)CCOC(=O)C(NC(C)=O)CCCN(O)C(=O)/C=C(\C)CCOC1=O (stereo not given)	none (no result: STAT3 activator, STAT3 blocker)
Cc1nn2cc(-c3ccc(-c4ccccc4)cc3)nc2s1	none
Cc1ccc2c(c1)C(O)(c1c(C)[nH]c3ccccc13)C(=O)N2 (stereo not given)	STAT3 activator 134.4
O=C(NC(Cc1ccccc1)c1ccc2c(c1)OCCCO2)c1ccccc1 (stereo not given)	none
CCc1ccc(S(=O)(=O)/N=C2/C=C(Sc3ncn[nH]3)C(=O)c3ccccc32)cc1	STAT3 activator 139.1
COc1ccc(C2=NOC(C(=O)NCc3ccc(F)cc3)C2)cc1OC (stereo not given)	STAT3 activator 133.5
O=C(CCl)Nc1cc(SCC(O)CO)cc([N+](=O)[O-])c1 (stereo not given)	STAT3 blocker 98.5, STAT1 blocker 53.8
c1ccc2c(c1)nnn1c3ccccc3nc21	STAT3 blocker 48.3
COC(=O)c1cc(-c2ccc(Cl)cc2Cl)n[nH]1	none
C(=N\Nc1nc2ccccc2[nH]1)/c1ccccn1	STAT3 blocker 110.7, STAT1 blocker 92.6
COc1ccc(Cl)cc1C(=O)Nc1ccc2c(c1)OCO2	STAT3 activator 151.3
O=C(Oc1ccc(Br)cc1C(=O)/C=C/c1ccccc1F)c1ccco1	STAT3 activator 140.3
O=C(c1cccs1)N1CCCC(c2nc3c(nnn3Cc3ccccc3)c(=O)[nH]2)C1 (stereo not given)	none (no result: STAT3 activator, STAT3 blocker, STAT1 blocker)
CCC(C)c1ccc(S(=O)(=O)N2CCN(C(C)CC(=O)O)CC2)cc1 (stereo not given)	none
Cn1/c(=N/N=C/c2ccc([N+](=O)[O-])cc2)sc2ccccc21	STAT3 activator 143.9
COCCNC(=O)c1c[nH]n2c(=O)cc(C3CCN(C(=O)OC(C)(C)C)CC3)nc12	PERK inh 3.8
CC(=O)Nc1c(Br)cc(N2C(=O)CCC2=O)cc1Br	PERK inh 3.1
CC(=O)C(C(C)=O)C1(O)C(=O)c2ccccc2C1=O	PERK inh 3.0
CC(=O)Nc1ccc(S(=O)(=O)Nc2nc3ccccc3nc2N2CCCCCC2)cc1	none
Cn1c(SCC(=O)Nc2sccc2C(N)=O)nnc1-c1ccncc1	none (no result: STAT3 activator, STAT3 blocker, STAT1 blocker)
Oc1ccccc1-c1csc(-c2ccccc2)n1	STAT3 activator 169.5
Cc1cc(S(=O)(=O)N2CCN(C(=O)CCC(=O)N3CCOCC3)CC2)ccc1Br	none (no result: STAT3 activator, STAT3 blocker, STAT1 blocker)
CCC(=O)N1CCN(c2ccc(NC(=O)c3cc4ccccc4o3)cc2)CC1	none
CCc1nnc(NC(=O)CSc2nnc(-c3ccncc3)n2C)s1	PERK inh 3.3
Cc1cn(Cc2ccccc2)c(=O)[nH]c1=O	none
COc1cccc(CN2CCNC(=O)C2CC(=O)NCc2cn3ccccc3n2)c1OC (stereo not given)	PERK inh 3.0
CCc1cc2c(N3CCN(c4ccccc4)CC3)ncnc2s1	STAT3 blocker 46.1
CCC1(CC)Cc2ccccc2C(CC(=O)N2CCOCC2)=N1	none
CCc1ccc(/C=N/NC(=O)c2cc(-c3ccncc3)nc3ccccc23)s1	none
Nc1nc(-c2ccccc2)nc(-c2ccccc2O)n1	STAT3 activator 139.0
O=C(CN1CCOCC1)Nc1nc(-c2ccc3c(c2)CCN3S(=O)(=O)c2ccccc2)cs1	none
CCOC(=O)C(C)S(=O)(=O)c1ccc(C(F)(F)F)cn1 (stereo not given)	none
CCc1ccc(S(=O)(=O)/N=C2\C=CC(=O)c3ccccc32)cc1	STAT3 activator 144.8
CCN(CC)C(=O)C(=O)N/N=C/c1cccs1	PERK inh 3.1
COc1ccc(C(=O)Nc2ccc(C)cn2)c(OC)c1	STAT3 blocker 105.2, STAT1 blocker 82.0
O=S(=O)(c1ccc2c(c1)OCCO2)N1CCC(c2nc3ccccc3[nH]2)CC1	none
Cc1ccc2cc(/C=N/Nc3nc4ccccc4[nH]3)c(Cl)nc2c1	PERK inh 3.4
COc1ccc(Cl)cc1/C=C(\C#N)C(N)=O	none
CCCS(=O)(=O)N1CCCC(C(=O)NCC(OC)OC)C1 (stereo not given)	none
C=C(C)C1CC=C(C)/C(=N\NC(=O)CCC(=O)Nc2ccc(C)c(C)c2)C1 (stereo not given)	none (no result: STAT3 activator, STAT3 blocker, STAT1 blocker)
O=C(Cn1c(O)c(/C=C2\C=Nc3ccccc32)sc1=O)N1CCOCC1	STAT3 activator 134.2
COc1ccc(-c2nc3c([nH]2)c(=O)n(C)c(=O)n3C)c(OC)c1	STAT3 activator 134.4
COc1ccc(-c2nnc(Nc3nc4c(OC)cccc4s3)o2)c(OC)c1	none
Oc1c(CN2CCCCC2)cc(Br)c2cccnc12	STAT3 activator 135.0
CC(=O)Nc1ccc2c(c1)OCCO2	none
COc1ccc(N/C=C\C(=O)c2ccc3c(c2)OCO3)cc1	none
CC1(C2CC2)NC(=O)N(CC(=O)Nc2ccccc2-c2ccccc2)C1=O (stereo not given)	none
COc1ccc2c(c1)c(=O)cc(-c1ccccc1)n2C	none
Cc1ccc(C(C)C)c(OCC(=O)Nc2ccc(N3CCN(S(C)(=O)=O)CC3)cc2)c1	STAT3 activator 133.3
